ChEMBL document CHEMBL4673214, “Synthesis and antibacterial bioactivities of cationic deacetyl linezolid amphiphiles” (Eur J Med Chem, 2018)

Experiments:
[1] = tested on: Enterococcus faecalis; test: Antibacterial activity against Enterococcus faecalis ATCC 29212 assessed as reduction in bacterial growth incubated 16 to 20 hrs by CLSI-based broth microdilution method; type: functional; conditions: time 16-20 hrs
Procedure, shortened: (§1)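 Broth microdilution following CLSI, in cation-adjusted Mueller-Hinton broth. Inoculum from a 4-6 h culture (~10^8 CFU/mL), diluted to ~10^6 CFU/mL. Water stocks were serially diluted in MHB (256 to 0.5 µg/mL) and mixed 1:1 with the inoculum. Plates ran 16-20 h at 37 °C. MIC was read visually. Each concentration was tested in duplicate, and the experiment was repeated at least twice.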

[2] = Solubility of the compound in water at room temperature; type: physicochemical; conditions: buffer
[3] = tested on: Escherichia coli; test: Antibacterial activity against Escherichia coli ATCC 25922 assessed as reduction in bacterial growth incubated 16 to 20 hrs by CLSI-based broth microdilution method; type: functional; conditions: time 16-20 hrs; procedure, shortened: as §1
[4] = tested on: Staphylococcus aureus; test: Antibacterial activity against Staphylococcus aureus ATCC 29213 assessed as reduction in bacterial growth incubated for 16 to 20 hrs by CLSI-based broth microdilution method; type: functional; conditions: time 16-20 hrs; procedure, shortened: as §1
[5] = tested on: Salmonella enterica; test: Antibacterial activity against Salmonella enterica ATCC 8387 assessed as reduction in bacterial growth incubated for 16 to 20 hrs by CLSI-based broth microdilution method; type: functional; conditions: time 16-20 hrs; procedure, shortened: as §1

| MIC [1] [µg/mL] | solubility [2] | MIC [3] [µg/mL] | MIC [4] [µg/mL] | MIC [5] [µg/mL] | SMILES |
| --- | --- | --- | --- | --- | --- |
| 64 | Soluble | 128 | 32 | 128 | CCCCCCCCN(C[C@H]1CN(c2ccc(N3CCOCC3)c(F)c2)C(=O)O1)C(=O)[C@@H](N)CCCCN.Cl.Cl |
| 128 | Soluble | > 128 | 128 | > 128 | CCCCCCCN(C[C@H]1CN(c2ccc(N3CCOCC3)c(F)c2)C(=O)O1)C(=O)[C@@H](N)CCCCN.Cl.Cl |
| 32 | Soluble | 64 | 16 | 64 | CCCCCCCCCN(C[C@H]1CN(c2ccc(N3CCOCC3)c(F)c2)C(=O)O1)C(=O)[C@@H](N)CCCN=C(N)N.Cl.Cl.Cl |
| > 128 | – | > 128 | > 128 | > 128 | NC[C@H]1CN(c2ccc(N3CCOCC3)c(F)c2)C(=O)O1 |
| 8 | Soluble | 32 | 4 | 32 | CCCCCCCCCCN(C[C@H]1CN(c2ccc(N3CCOCC3)c(F)c2)C(=O)O1)C(=O)[C@@H](N)CCCCN.Cl.Cl |
| 8 | Soluble | 16 | 8 | 32 | CCCCCCCCCCN(C[C@H]1CN(c2ccc(N3CCOCC3)c(F)c2)C(=O)O1)C(=O)[C@@H](N)CCCN=C(N)N.Cl.Cl.Cl |
| 128 | Soluble | 128 | 64 | > 128 | CCCCCCCN(C[C@H]1CN(c2ccc(N3CCOCC3)c(F)c2)C(=O)O1)C(=O)[C@@H](N)CCCN=C(N)N.Cl.Cl.Cl |
| 16 | Soluble | 64 | 16 | 64 | CCCCCCCCCN(C[C@H]1CN(c2ccc(N3CCOCC3)c(F)c2)C(=O)O1)C(=O)[C@@H](N)CCCCN.Cl.Cl |
| 16 | Soluble | > 128 | 4 | > 128 | CCCCCCCCCCCCCCCCCC[N+](C)(C)CC(=O)NC[C@H]1CN(c2ccc(N3CCOCC3)c(F)c2)C(=O)O1.[Cl-] |
| 64 | Soluble | 128 | 128 | 128 | CCCCCCCC[N+](C)(C)CC(=O)NC[C@H]1CN(c2ccc(N3CCOCC3)c(F)c2)C(=O)O1.[Cl-] |
| > 128 | Soluble | > 128 | > 128 | > 128 | CCCC[N+](C)(C)CC(=O)NC[C@H]1CN(c2ccc(N3CCOCC3)c(F)c2)C(=O)O1.[Cl-] |
| 16 | Soluble | 32 | 8 | 32 | CCCCCCCCC[N+](C)(C)CC(=O)NC[C@H]1CN(c2ccc(N3CCOCC3)c(F)c2)C(=O)O1.[Cl-] |
| 32 | Soluble | > 128 | 16 | > 128 | CCCCCCCCN(C[C@H]1CN(c2ccc(N3CCOCC3)c(F)c2)C(=O)O1)C(=O)[C@@H](N)CCCN=C(N)N.Cl.Cl.Cl |
